{"source": "ChEMBL document CHEMBL1141669", "about": "“Nitrile analogs of meperidine as high affinity and selective sigma-1 receptor ligands” (Eur J Med Chem, 2008)"}
{"molecular_target": "Mu-type opioid receptor (Homo sapiens, UniProt P35372)", "sequence (P35372 whole entry)": "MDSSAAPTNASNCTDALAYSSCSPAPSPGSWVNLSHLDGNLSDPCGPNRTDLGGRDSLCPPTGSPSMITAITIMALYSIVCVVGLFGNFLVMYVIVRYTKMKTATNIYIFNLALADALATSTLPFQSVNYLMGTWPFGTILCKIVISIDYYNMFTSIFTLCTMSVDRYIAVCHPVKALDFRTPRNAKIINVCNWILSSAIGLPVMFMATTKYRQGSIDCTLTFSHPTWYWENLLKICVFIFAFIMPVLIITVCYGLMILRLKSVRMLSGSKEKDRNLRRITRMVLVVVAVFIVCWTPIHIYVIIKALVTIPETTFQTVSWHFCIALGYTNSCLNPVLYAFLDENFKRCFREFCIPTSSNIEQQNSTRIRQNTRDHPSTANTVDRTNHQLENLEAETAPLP", "experiment": "Binding affinity to mu opioid receptor", "units": {"Ki": "µM"}}
{"smiles": "CN1CCC(C#N)(c2ccccc2)CC1", "Ki": "> 10"}
{"smiles": "C=CCN1CCC(C#N)(c2ccccc2)CC1", "Ki": "> 10"}
{"smiles": "N#CC1(c2ccccc2)CCN(Cc2ccccc2)CC1", "Ki": 5.9}
{"smiles": "C=C(C)CN1CCC(C#N)(c2ccccc2)CC1", "Ki": "> 10"}
{"smiles": "N#CC1(c2ccccc2)CCN(CCCCc2ccccc2)CC1", "Ki": 9.8}
{"molecular_target": "Kappa-type opioid receptor (Homo sapiens, UniProt P41145)", "sequence (P41145 whole entry)": "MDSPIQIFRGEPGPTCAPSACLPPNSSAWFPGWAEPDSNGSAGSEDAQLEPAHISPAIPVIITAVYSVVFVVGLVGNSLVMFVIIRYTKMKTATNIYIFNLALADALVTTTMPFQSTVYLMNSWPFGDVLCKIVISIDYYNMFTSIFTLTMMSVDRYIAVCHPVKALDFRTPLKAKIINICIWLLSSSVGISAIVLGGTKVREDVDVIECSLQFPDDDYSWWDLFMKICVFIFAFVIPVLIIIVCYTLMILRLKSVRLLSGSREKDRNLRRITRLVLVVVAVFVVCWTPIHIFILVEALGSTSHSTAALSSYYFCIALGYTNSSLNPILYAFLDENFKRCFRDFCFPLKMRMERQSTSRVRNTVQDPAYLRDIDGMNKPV", "experiment": "Binding affinity to kappa opioid receptor", "units": {"Ki": "µM"}}
{"smiles": "CN1CCC(C#N)(c2ccccc2)CC1", "Ki": "> 10"}
{"smiles": "C=CCN1CCC(C#N)(c2ccccc2)CC1", "Ki": "> 10"}
{"smiles": "N#CC1(c2ccccc2)CCN(Cc2ccccc2)CC1", "Ki": "> 10"}
{"smiles": "C=C(C)CN1CCC(C#N)(c2ccccc2)CC1", "Ki": "> 10"}
{"smiles": "N#CC1(c2ccccc2)CCN(CCCCc2ccccc2)CC1", "Ki": "> 10"}
{"molecular_target": "Delta-type opioid receptor (Homo sapiens, UniProt P41143)", "sequence (P41143 whole entry)": "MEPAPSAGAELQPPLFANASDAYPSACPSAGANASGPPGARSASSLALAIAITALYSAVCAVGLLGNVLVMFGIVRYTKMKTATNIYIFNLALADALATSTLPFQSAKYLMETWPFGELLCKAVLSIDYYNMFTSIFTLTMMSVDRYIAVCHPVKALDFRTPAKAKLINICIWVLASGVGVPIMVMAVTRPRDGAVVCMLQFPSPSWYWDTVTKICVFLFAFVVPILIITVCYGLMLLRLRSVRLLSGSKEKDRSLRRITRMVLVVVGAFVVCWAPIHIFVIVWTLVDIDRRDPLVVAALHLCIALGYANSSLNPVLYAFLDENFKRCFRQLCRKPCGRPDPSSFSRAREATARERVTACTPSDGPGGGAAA", "experiment": "Binding affinity to delta opioid receptor", "units": {"Ki": "µM"}}
{"smiles": "CN1CCC(C#N)(c2ccccc2)CC1", "Ki": "> 10"}
{"smiles": "C=CCN1CCC(C#N)(c2ccccc2)CC1", "Ki": "> 10"}
{"smiles": "N#CC1(c2ccccc2)CCN(Cc2ccccc2)CC1", "Ki": "> 10"}
{"smiles": "C=C(C)CN1CCC(C#N)(c2ccccc2)CC1", "Ki": 5}
{"smiles": "N#CC1(c2ccccc2)CCN(CCCCc2ccccc2)CC1", "Ki": "> 10"}
{"molecular_target": "Sigma non-opioid intracellular receptor 1 (Rattus norvegicus, UniProt Q9R0C9)", "sequence (Q9R0C9 whole entry)": "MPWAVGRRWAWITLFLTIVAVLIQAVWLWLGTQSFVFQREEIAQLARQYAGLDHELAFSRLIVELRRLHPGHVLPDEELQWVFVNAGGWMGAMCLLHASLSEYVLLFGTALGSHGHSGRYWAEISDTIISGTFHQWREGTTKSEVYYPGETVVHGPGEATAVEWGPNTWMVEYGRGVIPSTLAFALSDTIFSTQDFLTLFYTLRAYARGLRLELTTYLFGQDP", "experiment": "Displacement of [3H](+)-pentazocine from sigma 1 opioid receptor in rat brain cerebellum", "assay_type": "tissue-based", "summary_of_the_method": "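σ1 radioligand binding with 5 nM [3H](+)-pentazocine in 50 mM Tris–HCl, pH 8.0. Nonspecific binding defined with 10 µM haloperidol. Test ligand at twelve concentrations, 120 min at 25 °C.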", "units": {"Ki": "nM"}}
{"smiles": "CN1CCC(C#N)(c2ccccc2)CC1", "Ki": 113}
{"smiles": "c1ccc(CCN2CCCCC2)cc1", "note": "[1-PHENETHYLPIPERIDINE]", "Ki": 30}
{"smiles": "N#CC1(c2ccccc2)CCN(CCCc2ccccc2)CC1", "Ki": 0.38}
{"smiles": "c1ccc(CCN2CCN(c3ccccn3)CC2)cc1", "Ki": 322}
{"smiles": "C=CCN1CCC(C#N)(c2ccccc2)CC1", "Ki": 2.2}
{"smiles": "CCCN1CCC(C#N)(c2ccccc2)CC1", "Ki": 1.7}
{"smiles": "N#CC1(c2ccccc2)CCN(Cc2ccccc2)CC1", "Ki": 0.41}
{"smiles": "C=C(C)CN1CCC(C#N)(c2ccccc2)CC1", "Ki": 3.7}
{"smiles": "N#CC1(c2ccccc2)CCN(CCCCc2ccccc2)CC1", "Ki": 49}
{"smiles": "N#CC1(c2ccccc2)CCN(CCc2ccccc2)CC1", "Ki": 3.3}
{"smiles": "CC(C)CN1CCC(C#N)(c2ccccc2)CC1", "Ki": 0.35}
{"molecular_target": "not listed separately", "experiment": "Displacement of [3H]ditolylguanidine from sigma 2 opioid receptor in rat brain cerebellum", "assay_type": "tissue-based", "summary_of_the_method": "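σ2 sites labeled with 3 nM [3H]di-o-tolylguanidine, with 300 nM (+)-pentazocine present to mask σ1, in 50 mM Tris–HCl, pH 8.0. Nonspecific binding taken with 10 µM haloperidol. Twelve test-ligand concentrations, incubated 120 min at 25 °C.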", "units": {"Ki": "nM"}}
{"smiles": "CN1CCC(C#N)(c2ccccc2)CC1", "Ki": 2140}
{"smiles": "c1ccc(CCN2CCCCC2)cc1", "note": "[1-PHENETHYLPIPERIDINE]", "Ki": 138}
{"smiles": "N#CC1(c2ccccc2)CCN(CCCc2ccccc2)CC1", "Ki": 46}
{"smiles": "c1ccc(CCN2CCN(c3ccccn3)CC2)cc1", "Ki": 170}
{"smiles": "C=CCN1CCC(C#N)(c2ccccc2)CC1", "Ki": 662}
{"smiles": "CCCN1CCC(C#N)(c2ccccc2)CC1", "Ki": 143}
{"smiles": "N#CC1(c2ccccc2)CCN(Cc2ccccc2)CC1", "Ki": 657}
{"smiles": "C=C(C)CN1CCC(C#N)(c2ccccc2)CC1", "Ki": 482}
{"smiles": "N#CC1(c2ccccc2)CCN(CCCCc2ccccc2)CC1", "Ki": 1310}
{"smiles": "N#CC1(c2ccccc2)CCN(CCc2ccccc2)CC1", "Ki": 118}
{"smiles": "CC(C)CN1CCC(C#N)(c2ccccc2)CC1", "Ki": 63}
{"species": "Rattus norvegicus", "experiment": "Selectivity ratio of Ki for rat sigma 2 opioid receptor to Ki for rat sigma 1 opioid receptor"}
{"smiles": "CN1CCC(C#N)(c2ccccc2)CC1", "Ratio Ki": 19}
{"smiles": "c1ccc(CCN2CCCCC2)cc1", "note": "[1-PHENETHYLPIPERIDINE]", "Ratio Ki": 5}
{"smiles": "N#CC1(c2ccccc2)CCN(CCCc2ccccc2)CC1", "Ratio Ki": 120}
{"smiles": "c1ccc(CCN2CCN(c3ccccn3)CC2)cc1", "Ratio Ki": 0.53}
{"smiles": "C=CCN1CCC(C#N)(c2ccccc2)CC1", "Ratio Ki": 300}
{"smiles": "CCCN1CCC(C#N)(c2ccccc2)CC1", "Ratio Ki": 84}
{"smiles": "N#CC1(c2ccccc2)CCN(Cc2ccccc2)CC1", "Ratio Ki": 1600}
{"smiles": "C=C(C)CN1CCC(C#N)(c2ccccc2)CC1", "Ratio Ki": 130}
{"smiles": "N#CC1(c2ccccc2)CCN(CCCCc2ccccc2)CC1", "Ratio Ki": 27}
{"smiles": "N#CC1(c2ccccc2)CCN(CCc2ccccc2)CC1", "Ratio Ki": 36}
{"smiles": "CC(C)CN1CCC(C#N)(c2ccccc2)CC1", "Ratio Ki": 180}
